Experimental data: PubChem BioAssay
Calls of active or inactive are those of the source.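 Rule for the calls, unless noted: active = Her2 level under about 52% in both replicate screens, with viability over 70% of control (limit read from the data); inconclusive = Her2 under the limit in one screen only, or viability under 70%; inactive = Her2 level above the set limit.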

Assays:
[1] = reducers of endogenous Her2 protein level, primary screen, SKBR3 breast tumor cells, AlphaScreen, ATP viability (AID 461); conditions: 18-24 h, measured here: SKBR3 viability, ATP luminescence, at 10 µM;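 for Her2 level: lower value means less Her2 protein in the cells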;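 for viability: percent of carrier control wells set as 100% viability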
[2] = target: Receptor tyrosine-protein kinase erbB-2 (Homo sapiens) (UniProt P04626); experiment: as above; conditions: 18-24 h, at 10 µM, stronger effect = lower value
Chain of Receptor tyrosine-protein kinase erbB-2 (Homo sapiens) (P04626 whole entry, looked up): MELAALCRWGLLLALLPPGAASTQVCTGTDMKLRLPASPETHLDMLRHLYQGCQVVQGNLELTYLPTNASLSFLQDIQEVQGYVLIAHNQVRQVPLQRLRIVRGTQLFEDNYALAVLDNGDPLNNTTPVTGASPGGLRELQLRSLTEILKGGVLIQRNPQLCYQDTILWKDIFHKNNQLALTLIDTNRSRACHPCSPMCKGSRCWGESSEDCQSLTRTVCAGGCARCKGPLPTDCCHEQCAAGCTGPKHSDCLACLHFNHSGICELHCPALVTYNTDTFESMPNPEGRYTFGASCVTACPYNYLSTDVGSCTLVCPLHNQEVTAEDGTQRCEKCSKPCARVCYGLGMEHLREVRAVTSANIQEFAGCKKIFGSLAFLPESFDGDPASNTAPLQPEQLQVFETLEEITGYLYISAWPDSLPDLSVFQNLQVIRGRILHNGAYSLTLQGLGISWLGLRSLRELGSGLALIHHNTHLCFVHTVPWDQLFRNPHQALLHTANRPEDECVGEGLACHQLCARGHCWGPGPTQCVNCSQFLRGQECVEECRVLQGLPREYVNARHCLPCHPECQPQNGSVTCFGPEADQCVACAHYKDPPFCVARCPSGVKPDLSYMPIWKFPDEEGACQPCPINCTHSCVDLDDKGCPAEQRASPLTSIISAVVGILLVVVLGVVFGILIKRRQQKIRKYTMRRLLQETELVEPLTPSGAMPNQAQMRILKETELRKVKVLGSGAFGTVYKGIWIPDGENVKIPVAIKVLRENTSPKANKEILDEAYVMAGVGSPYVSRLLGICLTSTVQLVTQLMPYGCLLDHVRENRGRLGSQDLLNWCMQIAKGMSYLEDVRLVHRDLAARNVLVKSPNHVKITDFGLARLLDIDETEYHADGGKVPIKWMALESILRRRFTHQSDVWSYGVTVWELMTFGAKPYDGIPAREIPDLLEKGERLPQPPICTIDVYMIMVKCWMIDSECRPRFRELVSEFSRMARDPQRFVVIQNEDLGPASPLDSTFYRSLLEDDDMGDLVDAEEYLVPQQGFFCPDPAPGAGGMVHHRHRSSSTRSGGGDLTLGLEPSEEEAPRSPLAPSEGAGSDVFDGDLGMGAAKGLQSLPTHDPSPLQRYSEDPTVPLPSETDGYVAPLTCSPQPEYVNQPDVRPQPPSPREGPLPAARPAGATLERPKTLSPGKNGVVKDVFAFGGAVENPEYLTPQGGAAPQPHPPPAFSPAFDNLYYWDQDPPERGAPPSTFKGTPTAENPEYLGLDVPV

[3] = SK-BR-3 cell growth inhibitors, pilot screen, 24 h, human (AID 572;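 active = viability at or below 10% of carrier control in both of two separate runs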;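 note: compound exposure lasted between 18 and 24 h rather than exactly 24 h; 100% = carrier-treated control wells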); conditions: SK-BR-3 viability, CellTiter-Glo luminescence, at 10 µM, stronger effect = lower value
[4] = HUVEC growth inhibition – cell-based, human, primary screen (AID 575;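 active = viability at or below 30% in both replicate assays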;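 note: 100% = median of untreated cell wells with 0.1% DMSO on each plate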); conditions: HUVEC proliferation, CellTiter-Glo luminescence, 72 h; at 10 µM; stronger effect = lower value
In short: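 System – primary HUVEC, no more than 12 passages · Medium – Low-serum (2% FBS) EBM, supplemented · Times – 72 h exposure, 37 °C, 5% CO2, 30 min RT equilibration · Measured by – luminescent ATP assay · Read-out – % viability relative to median vehicle-well signal on each plate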

[5] = growth inhibitors of H69AR lung tumor, primary screen, human, duplicate replicates (AID 580;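 active = viability at or under a set limit in both replicates, limit being median viability minus 3 SD, cut at about 48% in these data, passing the limit was not always enough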;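 note: 100% = mean luminescence of untreated wells and 0% = no signal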); conditions: H69AR lung tumor cells viability, ATP luminescence, 72 h; at 10 µM; stronger effect = lower value
[6] = reversal of MRP1-mediated doxorubicin resistance, pilot screen, H69AR cells, doxorubicin co-treatment (AID 601;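 active = viability loss from added drug above about 55%, and viability with drug at most 40%, in both replicates, limit read from the data, passing the limit was not always enough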); conditions: CellTiter-Glo, 72 h, at 10 µM; for differential viability (reversal): stronger effect = higher value
[7] = 384-well plate pilot, post-Golgi transport modulator project, inhibition of yeast transport mutant growth (AID 636; in the data active = inhibition above about 31%); conditions: absorbance 615 nm, about 18 h, stronger effect = higher value
[8] = growth suppression of yeast trafficking mutant, preliminary HTS, modulators of trafficking downstream of Golgi apparatus project, 1536-format plate, OD 615 nm (AID 637; in the data active = inhibition above about 30%); conditions: yeast transport mutant growth, absorbance 615 nm, 18 h; stronger effect = higher value
[9] = H69AR cells + 2 uM doxorubicin, measured here: viability with 2 uM doxorubicin, stronger effect = lower value
[10] = H69AR cells, compound alone cytotoxicity

Row | SMILES | viability [1] [%] | Her2 level [2] | viability [3] | viability [4] | viability [5] | differential viability (reversal) ([6]; H69AR cells + 2 uM doxorubicin) | viability [6, 9] [%] | viability [6, 10] [%] | inhibition [7] | inhibition [8]
1 | Cc1cc2c(cc(C(=O)NCc3cccnc3)n2Cc2ccc(Cl)cc2)o1 | 92 | 68.5% (inactive) | 92% (inactive) | 103% (inactive) | 98.2% (inactive) | -0.245% (inactive) | 98.5 | 98.2 | -1.45% (inactive) | -3.33% (inactive)
2 | CCOc1ccc(C(=O)N2CCC(C(=O)c3ccc4c(c3)OCCO4)CC2)cc1 | 84.5 | 79.5% (inactive) | 84.5% (inactive) | 77.8% (inactive) | 86.3% (inactive) | 0.19% (inactive) | 86.1 | 86.3 | -4.61% (inactive) | -6.91% (inactive)
3 | O=C(CN1CCC(NC(=O)c2ccc(F)cc2)CC1)NCc1ccccc1F | 96.5 | 98.5% (inactive) | 96.5% (inactive) | 91.5% (inactive) | 103% (inactive) | 3.44% (inactive) | 100 | 103 | -5.6% (inactive) | -0.63% (inactive)
4 | O=C(NC1CCCC1)C(c1ccco1)N(Cc1ccccc1)C(=O)c1csnn1 (stereo not given) | 88.5 | 76% (inactive) | 88.5% (inactive) | 76.4% (inactive) | 97.5% (inactive) | 1.57% (inactive) | 95.9 | 97.5 | -8.65% (inactive) | 4.44% (inactive)
5 | COc1ccccc1N1CCN(C(=O)c2ccc(S(=O)(=O)N3CCCCCC3)cc2)CC1 | 89.5 | 98.5% (inactive) | 89.5% (inactive) | 89.4% (inactive) | 85.5% (inactive) | -2.48% (inactive) | 88 | 85.5 | -5.73% (inactive) | -3.44% (inactive)
6 | CC1CN(Cc2nc3c(c(=O)[nH]c(=O)n3C)n2CC(N)=O)CC(C)O1 (stereo not given) | 99.5 | 97.5% (inactive) | 99.5% (inactive) | 88.6% (inactive) | 102% (inactive) | 9.96% (inactive) | 92.4 | 102 | 0.51% (inactive) | 0.67% (inactive)
7 | COc1ccc2c(c1)n([O-])c1c([n+]2=O)CCC1 | 110 | 91.5% (inactive) | 110% (inactive) | 109% (inactive) | 100% (inactive) | -6% (inactive) | 106 | 100 | -1.18% (inactive) | -4.55% (inactive)
8 | Cc1ccccc1NC(=O)C1Cc2ccccc2C(=O)O1 (stereo not given) | 134 | 112% (inactive) | 134% (inactive) | 116% (inactive) | 98.7% (inactive) | 7.54% (inactive) | 91.2 | 98.7 | -4.93% (inactive) | 3.23% (inactive)
9 | S=c1[nH]nc(Cc2ccccc2)n1-c1ccccc1 | 108 | 112% (inactive) | 108% (inactive) | 113% (inactive) | 92.9% (inactive) | 6.14% (inactive) | 86.7 | 92.9 | -4.1% (inactive) | -6.33% (inactive)
10 | O=C(NCCCN1CCOCC1)C1CC(=O)N(CCc2ccccc2)C1 (stereo not given) | 104 | 89% (inactive) | 104% (inactive) | 84.1% (inactive) | 94.8% (inactive) | 7.94% (inactive) | 86.9 | 94.8 | -3.68% (inactive) | -1.29% (inactive)
11 | CCOC(=O)C1CCCN(C/C(O)=C(\C#N)c2nc(-c3ccc(Cl)cc3)cs2)C1 (stereo not given) | 78.5 | 101% (inactive) | 78.5% (inactive) | 71.8% (inactive) | 84.1% (inactive) | -7.97% (inactive) | 92.1 | 84.1 | -6.16% (inactive) | -3.17% (inactive)
12 | O=C(O)c1cccc(CN2C(=O)SC(Nc3ccccc3)C2=O)c1 (stereo not given) | 110 | 89% (inactive) | 110% (inactive) | 83% (inactive) | 103% (inactive) | 8.78% (inactive) | 94 | 103 | -4.8% (inactive) | 2.95% (inactive)
13 | COc1ccc(CNc2nc(SCC(=O)NCc3ccco3)nc3ccccc23)cc1 | 80 | 90.5% (inactive) | 80% (inactive) | 84.6% (inactive) | 94.4% (inactive) | 17.6% (inactive) | 76.7 | 94.4 | -3.6% (inactive) | -4.26% (inactive)
14 | Cc1c(NC(=O)CSc2nnc3sc4ccccc4n23)c(=O)n(-c2ccccc2)n1C | 94 | 92.5% (inactive) | 94% (inactive) | 106% (inactive) | 90.4% (inactive) | 0.76% (inactive) | 89.6 | 90.4 | 0.65% (inactive) | -2.79% (inactive)
15 | Cc1ccc2[nH]c3c(N4CCOCC4)ncnc3c2c1 | 116 | 95% (inactive) | 116% (inactive) | 76.3% (inactive) | 85.5% (inactive) | -15.7% (inactive) | 101 | 85.5 | -3.68% (inactive) | 8.2% (inactive)
16 | CC1=C(C(=O)OCc2ccccc2)C(c2ccc(C)o2)C2=C(CCCC2=O)N1 (stereo not given) | 72 | 88% (inactive) | 72% (inactive) | 113% (inactive) | 103% (inactive) | 13.5% (inactive) | 89.1 | 103 | -6.89% (inactive) | 6.07% (inactive)

Row | SMILES | viability [1] [%] | Her2 level [2] | viability [3] | viability [4] | viability [5] | differential viability (reversal) ([6]; H69AR cells + 2 uM doxorubicin) | viability [6, 9] [%] | viability [6, 10] [%] | inhibition [7] | inhibition [8]
17 | Cc1cccc(Cc2nnc(NC(=O)c3cccc(S(=O)(=O)N4CCOCC4)c3)s2)c1 | 107 | 100% (inactive) | 107% (inactive) | 87.1% (inactive) | 79.2% (inactive) | -2.97% (inactive) | 82.2 | 79.2 | -1.82% (inactive) | -5.33% (inactive)
18 | COc1ccc(N2CCN(CCCNC(=O)C3(S(=O)(=O)c4ccc(Cl)cc4)CC3)CC2)cc1 | 87.5 | 96.5% (inactive) | 87.5% (inactive) | 87.2% (inactive) | 83.1% (inactive) | -13.1% (inactive) | 96.1 | 83.1 | -0.65% (inactive) | -2.54% (inactive)
19 | Cc1c(C(=O)NCc2ccccc2)oc2c1C(=O)CCC2 | 72 | 93.5% (inactive) | 72% (inactive) | 75.2% (inactive) | 99.2% (inactive) | 15.6% (inactive) | 83.6 | 99.2 | -4.87% (inactive) | 5.67% (inactive)
20 | Cc1cccc2sc(NC(=O)CN(C)S(=O)(=O)c3cccs3)nc12 | 76.5 | 125% (inactive) | 76.5% (inactive) | 48.8% (inactive) | 92% (inactive) | -0.425% (inactive) | 92.5 | 92 | 0.39% (inactive) | -6.33% (inactive)
21 | Cc1ccc(S(=O)(=O)NCC2CCC(C(=O)NCCCN3CCOCC3)CC2)cc1 (stereo not given) | 89.5 | 93% (inactive) | 89.5% (inactive) | 92.7% (inactive) | 88.6% (inactive) | -8.07% (inactive) | 96.6 | 88.6 | -0.53% (inactive) | 24.9% (inactive)
22 | COc1ccc(-c2cc(C(F)(F)F)n3nc(C(=O)N4CCOCC4)nc3n2)cc1 | 88 | 116% (inactive) | 88% (inactive) | 101% (inactive) | 94.1% (inactive) | 4.48% (inactive) | 89.6 | 94.1 | -0.64% (inactive) | -4.17% (inactive)
23 | CCSCCC(NC1=CC(=O)CC(C)(C)C1)C(=O)O (stereo not given) | 92 | 89% (inactive) | 92% (inactive) | 116% (inactive) | 101% (inactive) | 5.77% (inactive) | 94.8 | 101 | 1.58% (inactive) | -3.45% (inactive)
24 | COc1ccc(S(=O)(=O)n2ccnc2)c2cccnc12 | 94.5 | 110% (inactive) | 94.5% (inactive) | 90.7% (inactive) | 96.1% (inactive) | -0.965% (inactive) | 97.1 | 96.1 | -2.13% (inactive) | -4.1% (inactive)
25 | COc1ccc(-c2cc(C(F)F)n3ncc(C(=O)NCC4CCCO4)c3n2)cc1 (stereo not given) | 92 | 89% (inactive) | 92% (inactive) | 82.7% (inactive) | 73.6% (inactive) | -3.58% (inactive) | 77.2 | 73.6 | -0.79% (inactive) | 4.35% (inactive)
26 | CCOC(=O)Cn1c(CN2CCN(c3cccc(Cl)c3)CC2)nc2c1c(=O)[nH]c(=O)n2C | 92.5 | 87% (inactive) | 92.5% (inactive) | 69% (inactive) | 72.5% (inactive) | -6.24% (inactive) | 78.7 | 72.5 | 0% (inactive) | 1.17% (inactive)
27 | CCN(CC)S(=O)(=O)c1cccc(-c2nnc(SCC(N)=O)n2CCc2ccccc2)c1 | 102 | 108% (inactive) | 102% (inactive) | 91% (inactive) | 74.7% (inactive) | -9.28% (inactive) | 84 | 74.7 | -2.21% (inactive) | -6.35% (inactive)
28 | O=C(O)CN1C(=O)CNC1=O | 98 | 93.5% (inactive) | 98% (inactive) | 99.2% (inactive) | 97.6% (inactive) | 2.41% (inactive) | 95.2 | 97.6 | -4.86% (inactive) | 7.21% (inactive)
29 | N#CC1=C(N)OC(c2ccccc2)=C(C#N)C1c1ccc2c(c1)OCO2 (stereo not given) | 95 | 108% (inactive) | 95% (inactive) | 85.5% (inactive) | 93.8% (inactive) | 13.3% (inactive) | 80.6 | 93.8 | -0.13% (inactive) | 100% (active)
30 | Cc1cccc(NC(=O)COc2ccc(Br)cc2)n1 | 126 | 110% (inactive) | 126% (inactive) | 90.5% (inactive) | 99.4% (inactive) | 6.92% (inactive) | 92.4 | 99.4 | -5.19% (inactive) | 11% (inactive)
31 | O=C(Nc1ccc2snnc2c1)N1CCSCC1 | 108 | 104% (inactive) | 108% (inactive) | 103% (inactive) | 98.9% (inactive) | 2.63% (inactive) | 96.2 | 98.9 | 0.77% (inactive) | -0.5% (inactive)
32 | CC1(C)OC(=O)C(=CNC(CCC(N)=O)C(=O)O)C(=O)O1 (stereo not given) | 100 | 110% (inactive) | 100% (inactive) | 109% (inactive) | 86.2% (inactive) | -14.4% (inactive) | 101 | 86.2 | 6.49% (inactive) | 5.4% (inactive)
